What was measured:
Format in all cases: functional
MOLT-4 = experiment: Growth inhibition of human MOLT4 cells incubated for 48 hrs by sulforhodamine B assay; settings: MOLT-4, 48 h
Summary of the method: (§1)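 NCI 60-line screen. Cells in RPMI-1640 with 5% FBS and 2 mM L-glutamine, preincubated 24 h, then time-zero plates TCA-fixed. Compounds from DMSO stocks given at five final concentrations (100, 10, 1.0, 0.1, 0.01 µM) for 48 h at 37 °C, 5% CO2. Cells fixed with 10% TCA, SRB-stained, read at 515 nm. GI50 is the concentration giving 50% lower net protein increase versus control.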

SR = experiment: Growth inhibition of human SR cells incubated for 48 hrs by sulforhodamine B assay; summary of the method: as §1
A549 = experiment: Growth inhibition of human A549/ATCC cells incubated for 48 hrs by sulforhodamine B assay; settings: A549, 48 h; summary of the method: as §1
EKVX = experiment: Growth inhibition of human EKVX cells incubated for 48 hrs by sulforhodamine B assay
Summary of the method: (§2)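 NCI five-dose SRB assay (100, 10, 1.0, 0.1, 0.01 µM) with 48 h exposure in RPMI-1640 with 5% FBS and 2 mM L-glutamine. Cells fixed with TCA and stained with SRB, read at 515 nm. GI50 is the concentration where [(Ti−Tz)/(C−Tz)]×100 = 50.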

HOP-92 = experiment: Growth inhibition of human HOP92 cells incubated for 48 hrs by sulforhodamine B assay; settings: HOP-92, 48 h
Summary of the method: (§3)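 Five-dose NCI SRB assay at 100, 10, 1.0, 0.1 and 0.01 μM for 48 h at 37 °C, 5% CO2. Medium was RPMI-1640 with 5% FBS and 2 mM glutamine. Time-zero plates were TCA-fixed at compound addition, A515 read after SRB staining. GI50 was solved from [(Ti−Tz)/(C−Tz)]×100 = 50. Values beyond the tested range are given as > or <.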

NCI-H23 = experiment: Growth inhibition of human NCI-H23 cells incubated for 48 hrs by sulforhodamine B assay; settings: NCI-H23, 48 h; summary of the method: as §3
NCI-H460 = experiment: Growth inhibition of human NCI-H460 cells incubated for 48 hrs by sulforhodamine B assay; settings: NCI-H460, 48 h; summary of the method: as §3
NCI-H522 = experiment: Growth inhibition of human NCI-H522 cells incubated for 48 hrs by sulforhodamine B assay; settings: NCI-H522, 48 h; summary of the method: as §1
HCT-15 = experiment: Growth inhibition of human HCT15 cells incubated for 48 hrs by sulforhodamine B assay; settings: HCT-15, 48 h; summary of the method: as §1
SW-620 = experiment: Growth inhibition of human SW620 cells incubated for 48 hrs by sulforhodamine B assay; settings: SW-620, 48 h
Summary of the method: (§4)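 NCI-60 panel cells grown in RPMI-1640 with 5% FBS and 2 mM L-glutamine, preincubated 24 h at 37 °C/5% CO2. Time-zero plates were TCA-fixed at compound addition. DMSO stocks were diluted in medium and tested at five final concentrations (100, 10, 1.0, 0.1, 0.01 µM) for 48 h. Cells were TCA-fixed, stained with SRB and read at 515 nm. GI50 = 50% lower net protein increase versus control.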

SF-295 = experiment: Growth inhibition of human SF295 cells incubated for 48 hrs by sulforhodamine B assay; settings: SF-295, 48 h; summary of the method: as §3
SNB-19 = experiment: Growth inhibition of human SNB19 cells incubated for 48 hrs by sulforhodamine B assay; settings: SNB-19, 48 h; summary of the method: as §4
SNB-75 = experiment: Growth inhibition of human SNB75 cells incubated for 48 hrs by sulforhodamine B assay; settings: SNB-75, 48 h; summary of the method: as §1
LOX IMVI = experiment: Growth inhibition of human LOXIMVI cells incubated for 48 hrs by sulforhodamine B assay; summary of the method: as §3
M14 = experiment: Growth inhibition of human M14 cells incubated for 48 hrs by sulforhodamine B assay; settings: M14, 48 h; summary of the method: as §3
MDA-MB-435 = experiment: Growth inhibition of human MDA-MB-435 cells incubated for 48 hrs by sulforhodamine B assay; settings: MDA-MB-435, 48 h; summary of the method: as §3
UACC-257 = experiment: Growth inhibition of human UACC257 cells incubated for 48 hrs by sulforhodamine B assay; settings: UACC-257, 48 h; summary of the method: as §4
OVCAR-3 = experiment: Growth inhibition of human OVCAR3 cells incubated for 48 hrs by sulforhodamine B assay; settings: OVCAR-3, 48 h; summary of the method: as §3
OVCAR-5 = experiment: Growth inhibition of human OVCAR5 cells incubated for 48 hrs by sulforhodamine B assay; settings: OVCAR-5, 48 h; summary of the method: as §1
NCI/ADR-RES = experiment: Growth inhibition of human NCI/ADR-RES cells incubated for 48 hrs by sulforhodamine B assay; summary of the method: as §1
ACHN = experiment: Growth inhibition of human ACHN cells incubated for 48 hrs by sulforhodamine B assay; summary of the method: as §1
RXF 393 = experiment: Growth inhibition of human RXF393 cells incubated for 48 hrs by sulforhodamine B assay; settings: RXF 393, 48 h; summary of the method: as §3
SN12C = experiment: Growth inhibition of human SN12C cells incubated for 48 hrs by sulforhodamine B assay; summary of the method: as §4
PC-3 = experiment: Growth inhibition of human PC3 cells incubated for 48 hrs by sulforhodamine B assay; settings: PC-3, 48 h; summary of the method: as §3
MCF7 = experiment: Growth inhibition of human MCF7 cells incubated for 48 hrs by sulforhodamine B assay; settings: MCF7, 48 h; summary of the method: as §1
Hs-578T = experiment: Growth inhibition of human Hs578T cells incubated for 48 hrs by sulforhodamine B assay; summary of the method: as §3
BT-549 = experiment: Growth inhibition of human BT549 cells incubated for 48 hrs by sulforhodamine B assay; settings: BT-549, 48 h; summary of the method: as §2
MDA-MB-468 = experiment: Growth inhibition of human MDA-MB-468 cells incubated for 48 hrs by sulforhodamine B assay; settings: MDA-MB-468, 48 h; summary of the method: as §3
Staphylococcus aureus = experiment: Antibacterial activity against methicillin-resistant Staphylococcus aureus ATCC 43300 after 24 hrs by resazurin dye based microdilution assay; settings: ATCC 43300, 24 h
Summary of the method: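 Broth microdilution in Mueller Hinton broth, inoculum 5 × 10^5 – 8 × 10^5. Compound stocks diluted in MHB with 5% DMSO and 0.1% Tween 80. Incubation 24 h at 35-37 °C. MIC is the lowest concentration with visible growth inhibition and/or by resazurin (1 mg/mL) read-out. Gentamicin as control. Run in duplicate, replicated at least three times.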

[1] = read-out: LC50 (the source's name)

In the case of O=CN1N=C(c2ccc(Cl)cc2)CC1c1cccc(Nc2ccnc3cc(Cl)ccc23)c1 (configuration not stated), the GI50 (MOLT-4) is reported as 1130 nM, the CC50 (MOLT-4; [1]) is reported as greater than 100000 nM and the GI50 (SR) is reported as 400 nM. The CC50 (SR; [1]) was greater than 100000 nM, the GI50 (A549) was 2030 nM and the LC50 (concentration giving 50% net cell kill) (A549) was greater than 100000 nM. It also gave a GI50 (EKVX) of 1590 nM, an LC50 (EKVX) greater than 100000 nM and a GI50 (HOP-92) of 1450 nM. For the same compound, the LC50 (concentration giving 50% net cell kill) (HOP-92) was greater than 100000 nM, the GI50 (NCI-H23) was 1070 nM and the CC50 (NCI-H23; [1]) was greater than 100000 nM. It also gave a GI50 (NCI-H460) of 1860 nM, a CC50 (NCI-H460; [1]) greater than 100000 nM and a GI50 (NCI-H522) of 1120 nM. The CC50 (NCI-H522; [1]) was 66700 nM, the GI50 (HCT-15) was 1360 nM and the CC50 (HCT-15; [1]) was greater than 100000 nM. The GI50 (SW-620) was 1610 nM, the CC50 (SW-620; [1]) was greater than 100000 nM and the GI50 (SF-295) was 500 nM. It also gave a CC50 (SF-295; [1]) greater than 100000 nM, a GI50 (SNB-19) of 4190 nM and a CC50 (SNB-19; [1]) greater than 100000 nM. The GI50 (SNB-75) was 1700 nM, the CC50 (SNB-75; [1]) was greater than 100000 nM and the GI50 (LOX IMVI) was 1290 nM. It also gave a CC50 (LOX IMVI; [1]) of 9050 nM, a GI50 (M14) of 1550 nM and a CC50 (M14; [1]) greater than 100000 nM. It also gave a GI50 (MDA-MB-435) of 380 nM, a CC50 (MDA-MB-435; [1]) greater than 100000 nM and a GI50 (UACC-257) of 1470 nM. The CC50 (UACC-257; [1]) was greater than 100000 nM, the GI50 (OVCAR-3) was 1100 nM and the CC50 (OVCAR-3; [1]) was 83300 nM. It also gave a GI50 (OVCAR-5) of 9420 nM, a CC50 (OVCAR-5; [1]) greater than 100000 nM and a GI50 (NCI/ADR-RES) of 780 nM. The CC50 (NCI/ADR-RES; [1]) was greater than 100000 nM, the GI50 (ACHN) was 2640 nM and the CC50 (ACHN; [1]) was greater than 100000 nM. The GI50 (RXF 393) was 1400 nM, the CC50 (RXF 393; [1]) was greater than 100000 nM and the GI50 (SN12C) was 3990 nM. The CC50 (SN12C; [1]) was greater than 100000 nM, the GI50 (PC-3) was 1690 nM and the CC50 (PC-3; [1]) was greater than 100000 nM. The GI50 (MCF7) was 870 nM, the CC50 (MCF7; [1]) was greater than 100000 nM and the GI50 (Hs-578T) was 3230 nM. The CC50 (Hs-578T; [1]) was greater than 100000 nM, the GI50 (BT-549) was 1780 nM and the CC50 (BT-549; [1]) was greater than 100000 nM. For the same compound, the GI50 (MDA-MB-468) was 280 nM, the CC50 (MDA-MB-468; [1]) was greater than 100000 nM and the MIC (Staphylococcus aureus) was greater than 1000 µg/mL.

From ChEMBL document CHEMBL4038284, “Synthesis of novel quinoline-based 4,5-dihydro-1H-pyrazoles as potential anticancer, antifungal, antibacterial and antiprotozoal agents” (Eur J Med Chem, 2017)
